Experimental data reported in PMC3240942 (Molecular cell, 2011).
Where no end group is shown, it is not given here.

Legend:
Sirt1 [1] = biological target: T1, Sirt1 (Mus musculus, UniProt Q923E4); details: 2007, cited from earlier work; for reported Sirt1 activation: ref Howitz et al., 2003, Milne et al.
T1 sequence (Q923E4 1-737): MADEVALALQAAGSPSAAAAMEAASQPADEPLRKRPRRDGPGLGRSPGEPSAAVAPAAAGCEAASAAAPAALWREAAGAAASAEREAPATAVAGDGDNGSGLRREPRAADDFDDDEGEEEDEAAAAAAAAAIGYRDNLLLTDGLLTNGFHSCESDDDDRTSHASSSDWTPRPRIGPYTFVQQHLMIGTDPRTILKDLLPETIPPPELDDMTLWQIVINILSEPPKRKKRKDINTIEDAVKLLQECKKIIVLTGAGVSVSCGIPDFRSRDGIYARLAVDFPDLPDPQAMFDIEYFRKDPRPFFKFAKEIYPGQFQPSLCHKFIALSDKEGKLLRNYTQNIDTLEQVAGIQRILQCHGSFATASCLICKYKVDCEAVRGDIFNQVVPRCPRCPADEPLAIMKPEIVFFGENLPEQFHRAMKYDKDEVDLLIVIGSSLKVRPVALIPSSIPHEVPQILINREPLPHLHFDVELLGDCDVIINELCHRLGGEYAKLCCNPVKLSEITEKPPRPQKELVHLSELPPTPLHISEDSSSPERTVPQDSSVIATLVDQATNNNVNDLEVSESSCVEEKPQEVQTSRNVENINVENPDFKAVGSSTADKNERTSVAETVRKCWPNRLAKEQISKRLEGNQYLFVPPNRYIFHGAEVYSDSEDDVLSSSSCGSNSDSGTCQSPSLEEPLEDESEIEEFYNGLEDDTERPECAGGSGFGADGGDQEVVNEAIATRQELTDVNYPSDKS

Sirt1 [2] = biological target: T1, Sirt1; assay: Lineweaver-Burk kinetics of Sirt1; format: biochemical; details: Sirt1 substrate/cofactor, under our reaction conditions
How it was run: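 His-Sirt1 (2 μg) was pre-incubated 5 min at room temperature in HEPES pH 7.0 buffer with mutant ESA peptide at 0, 60, 120 or 240 μM. Ac-K16 H4 fluorogenic dipeptide was varied at 500 μM NAD+, or NAD+ was varied at 100 μM substrate. Reactions ran 25 min at 37 °C and were stopped with nicotinamide developer; ex 355/em 460 nm, no-NAD+ blank subtracted. Triplicates. Kis/Kii came from a double-reciprocal noncompetitive model fit, Km from the same analysis, kcat from a Michaelis–Menten fit.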

Ac-H4 peptide = assay: Pull-down with streptavidin-immobilized Ac-H4 peptide; format: binding
How it was run: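 Biotinylated peptide (mutant ESA or acetyl-H4) was bound to streptavidin agarose for 1 h at room temperature, washed, and held in PBS/1% Triton X-100. Beads (30 μl) took 2 μg GST-fused or His-tagged protein for 2 h at room temperature. Beads were washed with PBS/1% Triton/200 mM NaCl and eluted in β-ME SDS buffer at 95 °C for 10 min. Blots ran on 4–12% SDS-PAGE; biotin-only beads were the control.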

[3] = system: Lys 382 acetylated-p53 (Ac-p53); assay: Deacetylation of Lys 382 acetylated-p53 by recombinant WT/mutant Sirt1; format: biochemical, mouse Sirt1; details: recombinant Sirt1 2 μg, acetylated GST-p53 0.2 μg, 0.5 mM NAD+, pH 7.0, 37 °C; immunoblot
How it was run: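 Recombinant His-tagged WT or C-terminally truncated/point-mutant mouse Sirt1 (2 μg) incubated with acetylated GST-p53 (0.2 μg) and 0.5 mM NAD+ in 50 mM HEPES pH 7.0, 1 mM DTT, 10 mM MgCl2, 200 mM NaCl plus protease/phosphatase inhibitors. Reactions ran at 37 °C for indicated times and were stopped with SDS sample buffer. Read-out: immunoblot with acetyl-K382 p53 antibody; loading checked by Coomassie, Ponceau S or Western blot.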

GST-Ac-p53 = assay: Pull-down of Sirt1 / core fragments with GST-Ac-p53; format: binding; details: in vitro pull-down
How it was run: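 In vitro pull-downs with GST-Ac-p53 or GST alone as negative control. Recombinant Flag-tagged full-length or ΔESA (a.a. 631-655 deleted) Sirt1 pulled down with anti-Flag, bound GST-Ac-p53 detected by GST immunoblot, and Sirt1 shown by Coomassie. Alternatively, core (a.a. 184-510) or Core-ESA with GST-Ac-p53 (2 μg each) in GST pull-down, bound core detected by Sirt1 immunoblot.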

[4] = biological target: T2, Sirt1 deacetylase core (Core, a.a. 184-510) (mouse, UniProt Q923E4 184-510); assay: pull-down
T2 sequence (looked up): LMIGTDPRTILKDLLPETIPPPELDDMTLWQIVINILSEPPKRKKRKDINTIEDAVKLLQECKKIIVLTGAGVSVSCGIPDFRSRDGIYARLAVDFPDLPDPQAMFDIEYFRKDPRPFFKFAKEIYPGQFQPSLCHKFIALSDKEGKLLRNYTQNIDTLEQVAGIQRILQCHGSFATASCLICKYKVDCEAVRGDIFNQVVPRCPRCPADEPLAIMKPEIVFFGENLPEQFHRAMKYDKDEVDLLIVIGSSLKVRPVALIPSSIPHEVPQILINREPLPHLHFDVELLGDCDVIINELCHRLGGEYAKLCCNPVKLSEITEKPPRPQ

[5] = biological target: T3, Sirt1 fragment F1b (the Sirtuin domain, a.a. 236-490) (mouse, UniProt Q923E4 236-490); assay: pull-down
T3 sequence (looked up): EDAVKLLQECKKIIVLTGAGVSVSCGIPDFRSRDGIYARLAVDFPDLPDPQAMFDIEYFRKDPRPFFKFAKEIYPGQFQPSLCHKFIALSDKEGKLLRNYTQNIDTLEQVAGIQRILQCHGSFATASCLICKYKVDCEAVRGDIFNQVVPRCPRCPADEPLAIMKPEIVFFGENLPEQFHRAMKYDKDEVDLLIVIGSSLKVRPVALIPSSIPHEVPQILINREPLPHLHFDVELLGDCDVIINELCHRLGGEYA

Flag-p65 (NF-κB) = assay: Co-immunoprecipitation of Sirt1 with Flag-p65 in Hela cells; format: cell-based; details: V5-tagged Sirt1
How it was run: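 Transient co-transfection of HeLa cells with Flag-NF-κB p65 plus V5-tagged full-length or ΔESA Sirt1. p65 was pulled down with anti-Flag, and bound Sirt1 was detected by anti-V5 immunoblot alongside input levels.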

Question: Which “reported Sirt1 activation” value (Sirt1 [1]) does the source give for `O=C(Nc1ccccc1-c1cn2c(CN3CCNCC3)csc2n1)c1cnc2ccccc2n1` [SRT1720, reference compound] here?
Answer: reported to activate Sirt1

Question: With `NC(=O)c1ccc[n+]([C@@H]2O[C@H](COP(=O)([O-])OP(=O)(O)OC[C@H]3O[C@@H](n4cnc5c(N)ncnc54)[C@H](O)[C@@H]3O)[C@@H](O)[C@H]2O)c1` [NAD^+, reference compound] as the molecule, how does the Km (Sirt1 [2]) read?
Answer: 203 µM

Question: Which “binding to Ac-H4 peptide” value (Ac-H4 peptide) does the source give for “GST-ESA: ESA fused to GST (QYLFVPPNRYIFHGAEVYSDSEDDV; also: fused to GST, end not given here)” here?
Answer: not to either GST-ESA or GST alone

Question: For `Oc1ccc(/C=C/c2cc(O)cc(O)c2)cc1` [resveratrol, reference compound], which “reported Sirt1 activation” value (Sirt1 [1]) is on record?
Answer: reported to activate Sirt1

B1: deacetylase core: a.a. 184-510 of Sirt1 (protein)
chain: LMIGTDPRTILKDLLPETIPPPELDDMTLWQIVINILSEPPKRKKRKDINTIEDAVKLLQECKKIIVLTGAGVSVSCGIPDFRSRDGIYARLAVDFPDLPDPQAMFDIEYFRKDPRPFFKFAKEIYPGQFQPSLCHKFIALSDKEGKLLRNYTQNIDTLEQVAGIQRILQCHGSFATASCLICKYKVDCEAVRGDIFNQVVPRCPRCPADEPLAIMKPEIVFFGENLPEQFHRAMKYDKDEVDLLIVIGSSLKVRPVALIPSSIPHEVPQILINREPLPHLHFDVELLGDCDVIINELCHRLGGEYAKLCCNPVKLSEITEKPPRPQ
modifications: left off: His tag, end not stated, kept
Question: With B1 as the molecule, how does the “deacetylase activity against Ac-p53” value [3] read?
Answer: no catalytic activity

B2: Core-ESA: ESA region attached to the deacetylase core (protein)
chain: LMIGTDPRTILKDLLPETIPPPELDDMTLWQIVINILSEPPKRKKRKDINTIEDAVKLLQECKKIIVLTGAGVSVSCGIPDFRSRDGIYARLAVDFPDLPDPQAMFDIEYFRKDPRPFFKFAKEIYPGQFQPSLCHKFIALSDKEGKLLRNYTQNIDTLEQVAGIQRILQCHGSFATASCLICKYKVDCEAVRGDIFNQVVPRCPRCPADEPLAIMKPEIVFFGENLPEQFHRAMKYDKDEVDLLIVIGSSLKVRPVALIPSSIPHEVPQILINREPLPHLHFDVELLGDCDVIINELCHRLGGEYAKLCCNPVKLSEITEKPPRPQQYLFVPPNRYIFHGAEVYSDSEDDV
modifications: left off: His tag, end not stated, kept
Question: For B2, which “binding to Ac-H4 peptide” value (Ac-H4 peptide) is on record?
Answer: increases the deacetylase core-Ac-H4 interaction

Question: What about the “deacetylase activity against Ac-p53” value [3] of the same molecule?
Answer: restored deacetylase activity

Question: And the “binding to GST-Ac-p53” value (GST-Ac-p53)?
Answer: increases the deacetylase core-Ac-p53 interaction

B3: Core-GPDR: GPDR-mutated ESA region attached to the Core (protein)
chain: LMIGTDPRTILKDLLPETIPPPELDDMTLWQIVINILSEPPKRKKRKDINTIEDAVKLLQECKKIIVLTGAGVSVSCGIPDFRSRDGIYARLAVDFPDLPDPQAMFDIEYFRKDPRPFFKFAKEIYPGQFQPSLCHKFIALSDKEGKLLRNYTQNIDTLEQVAGIQRILQCHGSFATASCLICKYKVDCEAVRGDIFNQVVPRCPRCPADEPLAIMKPEIVFFGENLPEQFHRAMKYDKDEVDLLIVIGSSLKVRPVALIPSSIPHEVPQILINREPLPHLHFDVELLGDCDVIINELCHRLGGEYAKLCCNPVKLSEITEKPPRPQQYLFVPPNRYIFHPAEVYSRSEDDV
Question: With B3 as the molecule, how does the “binding to Ac-H4 peptide” value (Ac-H4 peptide) read?
Answer: interacted poorly with the Ac-H4 peptide

B4: ESA peptide (biotin-tagged peptide of the region essential for Sirt1 activity, a.a. 631-655) (peptide, UniProt Q923E4 631-655, looked up)
peptide: QYLFVPPNRYIFHGAEVYSDSEDDV
modifications: also: biotin-tagged, position not given here
Question: Which results are given for B4?
Answer: binding result [4]: binds; binding result [5]: binds

B5: AROS: Active Regulator of Sirt1 (protein, UniProt Q86WX3 1-136, looked up)
Active regulator of SIRT1: MSAALLRRGLELLAASEAPRDPPGQAKPRGAPVKRPRKTKAIQAQKLRNSAKGKVPKSALDEYRKRECRDHLRVNLKFLTRTRSTVAESVSQQILRQNRGRKACDRPVAKTKKKKAEGTVFTEEDFQKFQQEYFGS
Question: Which “effect on Sirt1 activity” value (Sirt1 [1]; binds to N-terminal domain of Sirt1, ref Kim et al.) does the source give for B5 here?
Answer: activates its activity

B6: WT Sirt1: wild-type full-length Sirt1 (protein)
chain: MADEVALALQAAGSPSAAAAMEAASQPADEPLRKRPRRDGPGLGRSPGEPSAAVAPAAAGCEAASAAAPAALWREAAGAAASAEREAPATAVAGDGDNGSGLRREPRAADDFDDDEGEEEDEAAAAAAAAAIGYRDNLLLTDGLLTNGFHSCESDDDDRTSHASSSDWTPRPRIGPYTFVQQHLMIGTDPRTILKDLLPETIPPPELDDMTLWQIVINILSEPPKRKKRKDINTIEDAVKLLQECKKIIVLTGAGVSVSCGIPDFRSRDGIYARLAVDFPDLPDPQAMFDIEYFRKDPRPFFKFAKEIYPGQFQPSLCHKFIALSDKEGKLLRNYTQNIDTLEQVAGIQRILQCHGSFATASCLICKYKVDCEAVRGDIFNQVVPRCPRCPADEPLAIMKPEIVFFGENLPEQFHRAMKYDKDEVDLLIVIGSSLKVRPVALIPSSIPHEVPQILINREPLPHLHFDVELLGDCDVIINELCHRLGGEYAKLCCNPVKLSEITEKPPRPQKELVHLSELPPTPLHISEDSSSPERTVPQDSSVIATLVDQATNNNVNDLEVSESSCVEEKPQEVQTSRNVENINVENPDFKAVGSSTADKNERTSVAETVRKCWPNRLAKEQISKRLEGNQYLFVPPNRYIFHGAEVYSDSEDDVLSSSSCGSNSDSGTCQSPSLEEPLEDESEIEEFYNGLEDDTERPECAGGSGFGADGGDQEVVNEAIATRQELTDVNYPSDKS
modifications: left off: His tag, end not stated, kept
Question: With B6 as the molecule, how does the “binding to Ac-H4 peptide” value (Ac-H4 peptide) read?
Answer: Ac-H4 peptide bound to full-length Sirt1

Question: And the “co-immunoprecipitation with Flag-p65” value (Flag-p65 (NF-κB))?
Answer: readily co-immunoprecipitated with Flag-p65
